Assays:
[1] = target: T1, Sterol O-acyltransferase 1 (Rattus norvegicus) (UniProt O70536); assay: In vitro inhibitory activity against acyl coenzyme A:cholesterol acyltransferase (ACAT); parameters: concentration or dose not given beside the values; conditions: concentration not given here
T1 sequence (whole entry): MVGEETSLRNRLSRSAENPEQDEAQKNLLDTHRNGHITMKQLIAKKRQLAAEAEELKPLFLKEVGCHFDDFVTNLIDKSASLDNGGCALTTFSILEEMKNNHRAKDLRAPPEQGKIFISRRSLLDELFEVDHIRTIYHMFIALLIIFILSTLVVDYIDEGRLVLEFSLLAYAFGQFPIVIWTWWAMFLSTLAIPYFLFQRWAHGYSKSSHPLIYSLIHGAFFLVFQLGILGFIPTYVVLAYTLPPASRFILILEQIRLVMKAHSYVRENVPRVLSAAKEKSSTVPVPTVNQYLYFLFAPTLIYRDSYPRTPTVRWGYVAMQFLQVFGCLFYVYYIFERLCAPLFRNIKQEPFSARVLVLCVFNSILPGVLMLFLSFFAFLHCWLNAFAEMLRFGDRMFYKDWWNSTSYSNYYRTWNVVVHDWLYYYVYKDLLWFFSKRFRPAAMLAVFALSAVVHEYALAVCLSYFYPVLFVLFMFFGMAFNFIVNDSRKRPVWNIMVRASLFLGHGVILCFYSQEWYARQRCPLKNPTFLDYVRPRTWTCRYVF
Procedure, shortened: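 ACAT enzyme from rat adrenal homogenate in 0.2 M KH2PO4 buffer pH 7.4, 1000g 15 min 5 °C supernatant (microsomal fraction). Supernatant + BSA (50 mg/mL) + compound at final 5.2 μg/mL + buffer preincubated 10 min 37 °C; [14C]oleoyl-CoA (0.4 μCi) added, 30 min 37 °C. Lipids extracted, TLC; cholesteryl ester zone counted. Mean % inhibition vs no-compound control; Student's t test.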

Rattus norvegicus [2] = assay: In vivo Triglyceride lowering activity at dose as 0.025 % of the diet; type: functional
Procedure, shortened: (§1)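 Male CFE or CD-1 Sprague-Dawley rats, 140-150 g; 8 per control group, 4 per test group. Compound mixed into ground chow (w/w) via MeOH-CHCl3 (1:3) solution, solvent evaporated; controls got solvent-treated chow. Fed ad libitum 5 days, food intake monitored, killed fed and bled. Serum sterols and triglycerides by adapted autoanalyzer methods; mean percent of control, Student's t test.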

Rattus norvegicus [3] = assay: In vivo Sterol lowering activity at dose as 0.025 % of the diet.; type: functional; procedure, shortened: as §1
Rattus norvegicus [4] = assay: In vivo Sterol lowering activity at dose as 0.05 % of the diet.; type: functional; procedure, shortened: as §1
Rattus norvegicus [5] = assay: In vivo sterol lowering activity dosed at 0.10 % of the diet; type: functional; procedure, shortened: as §1
Rattus norvegicus [6] = assay: In vivo Triglyceride lowering activity at dose as 0.05 % of the diet.; type: functional; procedure, shortened: as §1
Rattus norvegicus [7] = assay: In vivo triglyceride lowering activity dosed at 0.10 % of the diet; type: functional; procedure, shortened: as §1
Rattus norvegicus [8] = assay: In vivo Triglyceride lowering activity at dose as 0.017 % of the diet; type: functional; procedure, shortened: as §1
Rattus norvegicus [9] = assay: In vivo Sterol lowering activity at dose as 0.05 % of the diet; type: functional; procedure, shortened: as §1
Rattus norvegicus [10] = assay: In vivo triglyceride lowering activity dosed at 0.05 % of the diet; type: functional; procedure, shortened: as §1
Rattus norvegicus [11] = assay: In vivo Sterol lowering activity at dose as 0.017 % of the diet; type: functional; procedure, shortened: as §1
Rattus norvegicus [12] = assay: In vivo Sterol lowering activity at dose as 0.10 % of the diet.; type: functional; procedure, shortened: as §1
Rattus norvegicus [13] = assay: In vivo triglyceride lowering activity, dosed at 0.10 % of the diet.; type: functional; procedure, shortened: as §1
Rattus norvegicus [14] = assay: In vivo Triglyceride lowering activity at dose as 0.025% of the diet; type: functional; procedure, shortened: as §1
Rattus norvegicus [15] = assay: In vivo Sterol lowering activity at dose as 0.025 % of the diet; type: functional; procedure, shortened: as §1
Rattus norvegicus [16] = assay: In vivo Triglyceride lowering activity at dose as 0.017 % of the diet.; type: functional; procedure, shortened: as §1
Rattus norvegicus [17] = assay: In vivo Sterol lowering activity at dose as 0.017 % of the diet.; type: functional; procedure, shortened: as §1
Rattus norvegicus [18] = assay: In vivo Triglyceride lowering activity at dose as 0.025% of the diet.; type: functional; procedure, shortened: as §1
Rattus norvegicus [19] = assay: In vivo Triglyceride lowering activity at dose as 0.025 % of the diet.; type: functional; procedure, shortened: as §1

| Compound | inhibition [1] [%] | Diet (Rattus norvegicus [3]) [%] | Diet (Rattus norvegicus [4]) [%] | serum sterol, percent of control (Rattus norvegicus [5]) [%] | Diet (Rattus norvegicus [6]) [%] | serum triglycerides, percent of control (Rattus norvegicus [7]) [%] | Diet (Rattus norvegicus [9]) [%] | Diet (Rattus norvegicus [10]) [%] | serum sterol, percent of control (Rattus norvegicus [12]) [%] | other results |
| --- | --- | --- | --- | --- | --- | --- | --- | --- | --- | --- |
| O=C(O)c1ccc(NCCc2ccccc2)cc1 | 9 | 90 | 84 | 88 | 70 | 48 | – | – | – | Diet (Rattus norvegicus [2]): 64% |
| CCCCCCCCCCCCCOc1ccc(CNc2ccc(C(=O)O)cc2)cc1 | < 36 | – | – | 81 | – | <56 | 100 | <65 | – | Serum triglycerides, % of control (Rattus norvegicus [8]): <62%; Diet (Rattus norvegicus [11]): 100% |
| CCOC(=O)c1ccc(NCCCc2ccccc2OC)cc1 | 64 | 96 | 107 | – | 66 | – | – | – | 107 | Diet (Rattus norvegicus [2]): 61%; Diet (Rattus norvegicus [13]): 74% |
| O=C(O)c1ccc(NCCCCCCCCCc2ccccc2)cc1 | < 28 | – | – | 92 | – | <68 | 96 | <58 | – | Diet (Rattus norvegicus [14]): <50%; Diet (Rattus norvegicus [15]): 96% |
| O=C(O)c1ccc(NCc2ccccc2)cc1 | 2 | – | – | 87 | – | 65 | 86 | 62 | – | Diet (Rattus norvegicus [16]): 92%; Diet (Rattus norvegicus [17]): 101% |
| O=C(O)c1ccc(NCCc2ccc(OCc3ccccc3)cc2)cc1 | 18 | 100 | 103 | – | 81 | – | – | – | – | Diet (Rattus norvegicus [2]): 70%; Diet (Rattus norvegicus [12]): 86%; Diet (Rattus norvegicus [13]): 84% |
| CCOC(=O)c1ccc(NCCCCc2cccs2)cc1 | 56 | 94 | 97 | – | 96 | – | – | – | 90 | Diet (Rattus norvegicus [18]): 89%; Diet (Rattus norvegicus [13]): 99% |
| CCOC(=O)c1ccc(NCCCCCc2ccccc2)cc1 | 69 | 92 | – | – | – | 62 | 85 | 66 | 90 | Diet (Rattus norvegicus [18]): 84% |
| O=C(O)c1ccc(NCCCCCCCCCCCc2ccccc2)cc1 | < 24 | – | – | <83 | – | <74 | <76 | <69 | – | Diet (Rattus norvegicus [14]): <68%; Diet (Rattus norvegicus [15]): 83% |
| CCOC(=O)c1ccc(NCc2ccc(-c3ccccc3)cc2)cc1 | 19 | 102 | – | – | 76 | 52 | 94 | – | 94 | Diet (Rattus norvegicus [19]): 74% |
| CCCCCCCOc1ccc(CNc2ccc(C(=O)O)cc2)cc1 | < 24 | – | – | <84 | – | <72 | <84 | <70 | – | Serum triglycerides, % of control (Rattus norvegicus [8]): 95%; Diet (Rattus norvegicus [11]): 100% |
| O=C(O)c1ccc(NCCc2cccc3ccccc23)cc1 | – | – | 108 | – | – | 63 | – | 67 | 93 | Diet (Rattus norvegicus [16]): 89%; Diet (Rattus norvegicus [17]): 108% |
| O=C(O)c1ccc(NCCCCCc2ccccc2)cc1 | 26 | 95 | – | – | 78 | – | 84 | – | 108 | Diet (Rattus norvegicus [18]): 96%; Diet (Rattus norvegicus [13]): 89% |
| O=C(O)c1ccc(NCc2ccc(OCc3ccccc3)cc2)cc1 | 16 | 93 | 98 | – | – | 89 | – | 85 | 97 | Diet (Rattus norvegicus [16]): 91% |
